Most compounds without a hit are left out; they make up all but 5.8% or so of the library.
Rev-RRE block – inhibitors of HIV-1 Rev-RRE RNA interaction. 0.79% of 97,000 active. Rev peptide-RRE RNA binding, FRET. inhibition, % at 8 µM. P05866;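 active means inhibition above the screen-wide mean plus 3 SD, cut at about 35% in these data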;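 further: 0% = median DMSO wells and 100% = median Neomycin B control wells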
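Test system: labelled RRE RNA duplex and labelled Rev peptide. Times: 5 min compound–RNA preincubation, then 15 min with peptide, 25 °C. Doses: single-dose 8 µM. Measured by: FRET, excitation 480 nm, emission 540 nm donor and 671 nm acceptor. Measure: % inhibition of FRET ratio versus controls.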
FAK inh – inhibitors of human focal adhesion kinase. biochemical FAK kinase activity assay. inhibition, %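 (tested at 7 µM)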. 0.84% of 97,000 active. AID 727; in the data active means inhibition above about 19%;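 further: 0% = DMSO and 100% = reference compound high control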
Plk1 PBD FP – blocks phosphopeptide binding to human Plk1 polo box domain; 0.13% of 97,000 active; inhibition, %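 (tested at about 20 µM)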; P53350; Plk1 PBD phosphopeptide binding, fluorescence polarization; AID 693; in the data active means inhibition above about 34%, passing the limit was not always enough
Cav32 inh – blocks human Cav3.2 T-type calcium channel; AID 449739; Cav3.2-expressing cells, Fluo-4 calcium fluorescence FDSS; stronger effect = lower value; O95180; 4% of 100,000 active; B-score at 10 µM;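 active means single-dose well whose peak fluorescence ratio is a statistical outlier from its plate by either plate-standardised score or position-corrected B-score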
Target sequence (O95180 whole entry, looked up): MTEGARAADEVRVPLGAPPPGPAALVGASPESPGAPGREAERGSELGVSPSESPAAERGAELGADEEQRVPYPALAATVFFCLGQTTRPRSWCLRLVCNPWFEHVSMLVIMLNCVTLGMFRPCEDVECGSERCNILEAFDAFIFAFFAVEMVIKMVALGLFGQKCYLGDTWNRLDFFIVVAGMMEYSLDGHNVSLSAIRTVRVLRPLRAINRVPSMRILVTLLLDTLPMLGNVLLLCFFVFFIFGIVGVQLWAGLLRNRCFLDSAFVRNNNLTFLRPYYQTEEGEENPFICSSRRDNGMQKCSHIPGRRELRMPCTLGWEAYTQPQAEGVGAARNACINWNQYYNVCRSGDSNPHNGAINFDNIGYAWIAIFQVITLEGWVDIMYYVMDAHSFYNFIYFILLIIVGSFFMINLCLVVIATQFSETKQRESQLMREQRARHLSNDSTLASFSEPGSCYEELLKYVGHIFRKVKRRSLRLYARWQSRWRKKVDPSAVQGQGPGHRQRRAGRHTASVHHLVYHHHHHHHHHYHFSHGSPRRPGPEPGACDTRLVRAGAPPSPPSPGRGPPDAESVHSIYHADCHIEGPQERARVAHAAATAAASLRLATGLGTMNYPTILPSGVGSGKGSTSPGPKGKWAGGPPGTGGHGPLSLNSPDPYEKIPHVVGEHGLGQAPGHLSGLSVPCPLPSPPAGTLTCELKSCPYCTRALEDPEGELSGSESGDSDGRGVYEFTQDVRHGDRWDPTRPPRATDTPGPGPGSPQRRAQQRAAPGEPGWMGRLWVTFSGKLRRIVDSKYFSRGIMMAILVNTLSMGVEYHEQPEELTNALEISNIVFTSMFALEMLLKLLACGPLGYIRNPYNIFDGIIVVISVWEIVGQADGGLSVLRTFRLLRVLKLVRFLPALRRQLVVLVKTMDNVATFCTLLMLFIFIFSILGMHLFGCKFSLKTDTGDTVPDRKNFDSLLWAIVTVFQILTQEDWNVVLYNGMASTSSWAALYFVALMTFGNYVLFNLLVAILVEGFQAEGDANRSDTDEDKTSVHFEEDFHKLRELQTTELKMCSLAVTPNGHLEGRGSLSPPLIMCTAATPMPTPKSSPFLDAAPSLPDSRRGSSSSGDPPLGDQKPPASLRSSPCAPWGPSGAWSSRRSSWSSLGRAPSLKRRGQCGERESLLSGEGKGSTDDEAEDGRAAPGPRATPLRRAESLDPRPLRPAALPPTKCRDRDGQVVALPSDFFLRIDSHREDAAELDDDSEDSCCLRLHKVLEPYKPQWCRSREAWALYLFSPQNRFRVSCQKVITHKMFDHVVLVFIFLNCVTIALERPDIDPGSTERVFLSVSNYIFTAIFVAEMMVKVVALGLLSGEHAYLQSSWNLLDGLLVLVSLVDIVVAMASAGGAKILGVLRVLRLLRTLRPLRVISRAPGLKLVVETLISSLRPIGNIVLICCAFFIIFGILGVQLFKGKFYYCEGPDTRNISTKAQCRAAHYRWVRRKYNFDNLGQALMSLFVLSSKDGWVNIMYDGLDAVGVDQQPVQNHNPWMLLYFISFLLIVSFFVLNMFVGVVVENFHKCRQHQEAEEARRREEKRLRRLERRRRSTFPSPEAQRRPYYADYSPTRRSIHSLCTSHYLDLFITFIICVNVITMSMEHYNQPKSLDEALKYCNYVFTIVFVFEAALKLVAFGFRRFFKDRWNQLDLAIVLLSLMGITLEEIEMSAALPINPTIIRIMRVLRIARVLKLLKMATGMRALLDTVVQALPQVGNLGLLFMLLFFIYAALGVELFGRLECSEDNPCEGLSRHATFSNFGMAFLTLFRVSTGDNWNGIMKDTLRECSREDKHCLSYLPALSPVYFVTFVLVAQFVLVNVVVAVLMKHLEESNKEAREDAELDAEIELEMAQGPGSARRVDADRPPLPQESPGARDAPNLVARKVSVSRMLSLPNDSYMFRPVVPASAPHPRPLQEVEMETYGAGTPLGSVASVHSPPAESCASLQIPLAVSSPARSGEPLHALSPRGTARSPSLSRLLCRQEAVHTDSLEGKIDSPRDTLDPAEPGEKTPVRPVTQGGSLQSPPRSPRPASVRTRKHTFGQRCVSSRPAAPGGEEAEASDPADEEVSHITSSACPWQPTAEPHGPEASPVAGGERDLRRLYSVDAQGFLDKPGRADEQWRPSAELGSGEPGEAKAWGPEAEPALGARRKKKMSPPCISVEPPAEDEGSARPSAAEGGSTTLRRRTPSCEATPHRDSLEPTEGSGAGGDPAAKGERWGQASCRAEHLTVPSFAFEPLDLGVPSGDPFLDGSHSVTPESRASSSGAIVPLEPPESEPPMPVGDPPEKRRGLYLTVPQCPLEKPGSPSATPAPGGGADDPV
PTK2B oligo ant – Pyk2 (human) oligomerization antagonism | Q14289 | Q293 cells, Pyk2 FERM NanoBiT luminescence; stronger effect = lower value | z-score (the deposit names both 25 µM and 10 µM) | 0.83% of 99,000 active | AID 1347419;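 active means Z-score of -3 or lower, scaled per plate to the spread of control and sample wells; inactive means z-score above -3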;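 further: negative z-score means lost luminescence so less FERM oligomerization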
PLK1 inh – PLK1 (human) kinase inhibition; recombinant PLK1 kinase, TR-FRET peptide phosphorylation; 0.53% of 97,000 active; P53350; AID 619; inhibition, % at 10 µM;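 active means inhibition of 50% or more in the single-concentration screen; inactive means inhibition below 50%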;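 further: 0% = DMSO max control and 100% = H-89 dihydrochloride min control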
* = called active by the depositor; [ ] = dose if it differs, or a comment.

How did C=CCOCCN1C(=O)C2C(c3ccccc3)C=CC(c3ccccc3)C2C1=O (stereo unspecified) do in these assays?
Rev-RRE block: -0.7; FAK inh: -1.3; Plk1 PBD FP: 1.3; Cav32 inh: -3.28*; PTK2B oligo ant: -1.59; PLK1 inh: -11.9

How did Cc1cccc(N/C(=N\S(=O)(=O)c2ccccc2)C(F)(F)F)c1 do in these assays?
Rev-RRE block: 8.5; FAK inh: -3.3; Plk1 PBD FP: -7.0; PTK2B oligo ant: -0.01; PLK1 inh: -5.9

Results for O=C(OCC(=O)N1N=C(c2ccc(Cl)cc2)CC1c1ccco1)c1ccccc1O (stereo unspecified) ?
Rev-RRE block: 13.8; FAK inh: 4.2; Plk1 PBD FP: -29.2; Cav32 inh: -4.65*; PTK2B oligo ant: -0.8; PLK1 inh: -45.3

Results for O=C(COC(=O)C(Cc1ccccc1)NC(=O)c1ccco1)NC1CC1 (stereo unspecified) ?
Rev-RRE block: 5.9; FAK inh: -1.8; Plk1 PBD FP: 4.3; Cav32 inh: 1.55; PTK2B oligo ant: 0.31; PLK1 inh: -10.9

Results for Cc1cc(C(=O)NCc2ccccc2Br)no1 ?
Rev-RRE block: 8.8; FAK inh: -3.4; Plk1 PBD FP: 2.9; Cav32 inh: 0.138; PTK2B oligo ant: 0.24; PLK1 inh: -10.5

How did Cc1cc(NS(=O)(=O)c2ccccc2)cc(Cl)c1O do in these assays?
Rev-RRE block: 5.5; FAK inh: 18.1; Plk1 PBD FP: -7.5; Cav32 inh: -1.47; PTK2B oligo ant: -0.59; PLK1 inh: 27.7

How did O=C(CSCc1ccccc1)Nc1cccc(C(=O)Nc2ccccc2C(=O)O)c1 do in these assays?
Rev-RRE block: 2.9; FAK inh: -2.2; Plk1 PBD FP: 20.8; Cav32 inh: -4.01; PTK2B oligo ant: -1.63; PLK1 inh: -9.8

How did COc1ccc(C2Nc3ccccc3C(=O)N2Cc2ccco2)cc1COc1ccccc1F (stereo unspecified) do in these assays?
Rev-RRE block: 12.8; FAK inh: 0.8; Plk1 PBD FP: -14.2; Cav32 inh: -5.2*; PTK2B oligo ant: -2.31; PLK1 inh: -9.5

Results for O=C1CC(N2CCN(c3cccc(C(F)(F)F)c3)CC2)C(=O)N1c1ccccc1F (stereo unspecified) ?
Rev-RRE block: 15.3; FAK inh: -0.2; Plk1 PBD FP: 2.6; Cav32 inh: -3.2*; PTK2B oligo ant: -0.18; PLK1 inh: -3.1

What do the screens show for `CC(C)N=c1cc2n(-c3ccc(Cl)cc3)c3ccccc3nc-2cc1Nc1ccc(Cl)cc1`?
Cav32 inh: -3.9*

What do the screens show for `CCCN(CCC)CCCNS(=O)(=O)c1cc(Br)cc2c1N(C(C)=O)CC2`?
Rev-RRE block: 2.0; FAK inh: 2.1; Plk1 PBD FP: 12.5; Cav32 inh: 1.16; PTK2B oligo ant: -0.1; PLK1 inh: -9.8

How did O=C(CN1CCC(Cc2ccccc2)CC1)Nc1ccc2c(c1)OCCO2 do in these assays?
Rev-RRE block: 13.9; FAK inh: 0.0; Plk1 PBD FP: -5.6; Cav32 inh: -4.07*; PLK1 inh: -5.0

Results for CCOC(=O)N1CCN(C(=O)CN(c2ccc(Cl)c(C(F)(F)F)c2)S(C)(=O)=O)CC1 ?
Rev-RRE block: -0.3; FAK inh: 0.3; Plk1 PBD FP: -17.6; Cav32 inh: 2.72; PTK2B oligo ant: 0.83; PLK1 inh: -4.3

How did COc1cc2cc(Oc3ccc4ccc(=O)oc4c3)c(=O)oc2cc1OC(=O)/C=C/c1ccccc1 do in these assays?
Cav32 inh: 0.239

How did Cc1ccc(CN=Cc2[nH]c3ccc(Br)c(Cl)c3c2O)cc1 do in these assays?
Rev-RRE block: 115.6*[fluorescence artefact?]; FAK inh: 1.4; Plk1 PBD FP: -107.5; Cav32 inh: -3.06*; PTK2B oligo ant: -0.45; PLK1 inh: -16.4

How did Cn1c(CNc2ccc(Cl)cc2)nc2ccccc21 do in these assays?
Rev-RRE block: 4.0; FAK inh: 0.3; Plk1 PBD FP: 1.2; Cav32 inh: -2.03; PTK2B oligo ant: 1.89; PLK1 inh: 2.2

What do the screens show for `Cn1cc(C(=O)NC2CCCCC2)c(=O)c2cc(S(=O)(=O)N3CCCC3)ccc21`?
Cav32 inh: -1.45; PTK2B oligo ant: -0.43

Compound activity deposited in PubChem BioAssay by several laboratories.
